Laboratory results taken from ChEMBL document CHEMBL2010778, “Thiadiazoles as new inhibitors of diacylglycerol acyltransferase type 1” (Bioorg Med Chem Lett, 2012).

Tests used:
[1] = target: T1, Diacylglycerol O-acyltransferase 1 (Homo sapiens, UniProt O75907); experiment: Inhibition of human recombinant DGAT1 expressed in baculovirus infected Sf9 cells after 60 mins by scintillation counting method
T1 sequence (O75907 whole entry): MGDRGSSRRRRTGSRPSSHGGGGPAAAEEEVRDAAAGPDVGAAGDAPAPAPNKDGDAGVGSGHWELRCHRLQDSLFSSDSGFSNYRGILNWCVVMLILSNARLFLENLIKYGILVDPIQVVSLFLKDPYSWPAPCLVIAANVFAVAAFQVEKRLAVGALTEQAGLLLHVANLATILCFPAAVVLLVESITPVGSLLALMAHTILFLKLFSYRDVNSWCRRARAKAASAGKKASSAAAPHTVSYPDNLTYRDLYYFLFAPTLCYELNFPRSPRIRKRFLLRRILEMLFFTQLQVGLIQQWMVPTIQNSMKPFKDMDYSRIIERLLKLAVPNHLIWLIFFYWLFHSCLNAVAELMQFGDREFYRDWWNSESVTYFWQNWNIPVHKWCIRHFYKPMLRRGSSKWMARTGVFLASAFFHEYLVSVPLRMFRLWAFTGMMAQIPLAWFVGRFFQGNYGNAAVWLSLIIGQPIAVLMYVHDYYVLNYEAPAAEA

Mus musculus = experiment: Antihyperlipidemic activity in C57BL/6J mouse assessed as inhibition of rise in plasma triglyceride level at 1 mg/kg, po administered 1 hr before lipid challenge; type: functional
In short: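 Fasted male C57Bl/6J mice (n = 10/group) were dosed orally at 1 mg/kg in 0.5% methylcellulose/1% DMSO (10 mL/kg), 1 h before a 100 µL corn oil or water bolus. Blood was taken by intracardiac puncture under isoflurane 1 h after the challenge, and plasma triglycerides were measured with a commercial kit. Inhibition of the TG rise was assessed against vehicle by one-way ANOVA with Dunnett test.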

[2] = Metabolic stability in human hepatic microsomes assessed as compound metabolism after 20 mins; type: ADME; conditions: liver microsomes, read-out: Drug metabolism
In short: (§1)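 Compound was incubated for 20 min with human or mouse hepatic microsomal fraction. % liability is the disappearance of parent compound at the end of the incubation.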

[3] = Permeability across human Caco2 cell membrane; type: ADME, cell-based; conditions: Caco-2, read-out: permeability
[4] = Plasma concentration in C57BL/6J mouse at 1 mg/kg, po administered 1 hr before lipid challenge measured after 1 hr post dose; type: ADME, organism-based; parameters: dose 1 mg/kg, route oral
[5] = Metabolic stability in mouse hepatic microsomes assessed as compound metabolism after 20 mins; type: ADME; conditions: liver microsomes, read-out: Drug metabolism; in short: as §1

Structure (SMILES)	IC50 [1]	inhibition in vivo at 1 mg/kg (Mus musculus)	metabolised at 20 min [2]	Papp [3]	concentration at 1 h [4]	metabolised at 20 min [5]
CS(=O)(=O)c1nnc(NC(=O)c2ccc([C@H]3CC[C@H](CC(=O)O)CC3)cc2)s1	> 10 µM					
O=C(O)C[C@H]1CC[C@H](c2ccc(C(=O)Nc3nnc(Cc4ccccc4)s3)cc2)CC1		95%	0%	11.2 ×10⁻⁶ cm/s	79.1 ng/mL	5%
O=C(O)C[C@H]1CC[C@H](c2ccc(C(=O)Nc3nnc(Cc4cccc(F)c4)s3)cc2)CC1		107%	1%	12 ×10⁻⁶ cm/s		10%
O=C(O)C[C@H]1CC[C@H](c2ccc(C(=O)Nc3nnc(Cc4ccccc4F)s3)cc2)CC1		120%	0%	7.5 ×10⁻⁶ cm/s		4%
O=C(O)C[C@H]1CC[C@H](c2ccc(C(=O)Nc3nnc(Cc4cccc(Cl)c4)s3)cc2)CC1		101%	6%	8 ×10⁻⁶ cm/s		14%
CC(C)[C@H](NC(=O)c1ccc(-c2ccc(Nc3nnc(Cc4ccccc4)s3)cc2)cc1)C(=O)O				0.04 ×10⁻⁶ cm/s		
CN(C(=O)c1ccc([C@H]2CC[C@H](CC(=O)O)CC2)cc1)c1nnc(Cc2ccccc2)s1	> 10 µM					
O=C(O)CC1CCC(c2ccc(Nc3nnc(Cc4ccccc4)s3)cc2)CC1 (mixture of isomers)	> 10 µM					
